Screening data as filed in PubChem.
In the library only some 2.2% were active in any assay of this set; here they are far more common.
BaF3 tox: counter-screen for JAK2V617F inhibitors: parental Ba/F3 viability inhibitors; CellTiter-Glo ATP luminescence; AID 1486; 220,000 tested, 1.1% active; inhibition, % at 5.6 µM;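 active means inhibition above a per-campaign cutoff, the mean inhibition of all tested compounds plus 3 SD, cut at about 27% in these data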;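 further: 0% = DMSO wells and 100% = JAK Inhibitor I control wells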
MT stabilizer: microtubule stabilization, imaging screen; HeLa tubulin immunostaining HCS, 24 h; share of cells brighter than vehicle mean+2SD; % tubulin-high responders, % at 10 µM; 200,000 tested, 0.83% active; AID 2205;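 active means plate Z-score above 3 for both tubulin-high and condensed-nucleus cell shares, with cell loss under 80%, at 10 µM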;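 further: anti alpha tubulin signal scored within the nucleus-defined area of each cell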
APP transl inh: APP translation inhibition. SH-SY5Y APP 5'UTR-luciferase reporter, luminescence. inhibition, % at 2 µM. 190,000 tested, 0.82% active. AID 1285;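 active means inhibition above a set limit, derived from the sample mean plus 3 SD, cut at about 45% in these data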
bCat nuc transl: beta-catenin nuclear translocation modulation | HeLa beta-catenin nuclear translocation, immunofluorescence imaging | nuclear translocation activity, % at 5 µM | 190,000 tested, 0.3% active;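 active means nuclear translocation activity above 50% at 5 µM, with a well cell count of 50 or more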;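 further: per-cell ratio of nuclear to cytoplasmic median beta-catenin stain intensity; plate controls were DMSO negative control for no effect and GSK-3 inhibitor IX positive control for full effect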
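Read-out: Nuclear/cytoplasmic beta-catenin signal ratio, % activation | Assay system: Human HeLa cell line | Times: 24 h compound exposure at 37°C, 5% CO2 | Signal: Fluorescence imaging of beta-catenin antibody stain plus DAPI | Dosing: 5 µM primary, 0.02–20 µM confirmation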
Ba/F3 V617F tox: loss of viability in JAK2V617F-driven Ba/F3 cells; Ba/F3 EpoR-JAK2V617F viability, ATP luminescence; inhibition, % at 5.6 µM; 220,000 tested, 1.1% active; AID 1446;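 active means inhibition above the campaign mean plus 3 SD over all tested compounds, cut at about 24% in these data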;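 further: cytokine-independent growth of Ba/F3 cells driven by EpoR plus mutant JAK2; 0% = DMSO-treated cells and 100% = JAK inhibitor I control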
IEC-6 tox: counter-screen for KLF5 inhibitors: cytotoxicity in IEC-6 cells; inhibition, % at 5 µM; AID 1825; IEC-6 cytotoxicity, luminescence viability; 290,000 tested, 0.78% active;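 further: 0% = plate median of test compound wells and 100% = cytotoxic reference compound wells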
IEC-6 cytotox cf: confirmation of cytotoxic compounds in rat IEC-6 intestinal epithelial cells. shares compounds with IEC-6 tox. IEC-6 rat intestinal epithelial viability, luminescence. inhibition, % at 5 µM. 1,900 tested, 63% active. AID 1907;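 further: 0% = vehicle and 100% = reference cytotoxic drug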
* = called active by the depositor; . = no result given. Unless noted, no stated cut-off is given here; in the data, active means inhibition above about 22%; inactive means the rest.

SMILES	BaF3 tox	MT stabilizer	APP transl inh	bCat nuc transl	Ba/F3 V617F tox	IEC-6 tox	IEC-6 cytotox cf
O=C1CC(=O)N(CCc2ccccc2)C(=O)N1CCc1ccccc1	5	3	9	0	1	-1	.
Nc1nc(C(=O)N2CCOCC2)nn1S(=O)(=O)c1ccc(Cl)cc1	13	2	4	.	7	-2	.
COc1ccccc1N1CCN(C(=O)C2CC=CCC2C(=O)O)CC1 (centres undefined)	6	2	6	0	1	-1	.
O=C(CNc1cccc2ccccc12)N/N=C/c1ccc[nH]1	0	.	.	0	-4	0	.
Brc1ccc2ncnc(Nc3cccc4ccccc34)c2c1	8	3	-14	0	0	28*	41*
CC1=C(C(=O)OCc2ccc3c(c2)OCO3)C(c2ccc(Cl)cc2)NC(=O)N1 (centres undefined)	76*	16*	78*	0	74*	82*	72*
FCCCOc1ccc(-c2nccc(-c3ccccn3)n2)cc1	.	.	.	.	.	10	.
Cn1c(=O)c2nc(NCc3ccccc3)cnc2n(C)c1=O	4	5	-7	1	-4	-4	.
Cc1cccc(-c2nnc(SCC(=O)C(C)(C)C)n2C)c1	-4	.	.	0	-3	2	.
COc1ccc(C(=O)N/N=C(\c2ccccc2)c2ccccn2)cc1	68*	3	78*	-1	74*	28*	65*
Cc1cc(Nc2ccc(Cl)cc2)n(-c2ccccc2)n1	2	1	16	-2	-2	11	.
O=C(C1=NN[C@@H]2C(=O)N(c3ccccc3C(F)(F)F)C(=O)[C@H]12)c1ccc2ccccc2n1	54*	5	-14	-1	76*	71*	3
CCc1cccc(NC(=O)Cn2cc(C=O)c3ccccc32)c1	5	4	26	.	0	2	.
C=CCn1cnc2c(oc3ccccc32)c1=O	.	.	.	.	.	-1	.
COc1ccc(CNCc2c(O)c(Cl)cc3c(C)c(C)c(=O)oc23)c(OC)c1	.	.	.	.	.	2	.
O=c1c2c(nc3cc(-c4ccc(Cl)cc4)[nH]n13)CCS2	4	4	-87	-1	-3	4	.
C=CCOc1ccc2nc(NC(=O)OC)[nH]c2c1	79*	38*	.	109*	78*	82*	53*
C=C1C(C(=O)Nc2ccccc2)C1C(=O)Nc1ccccc1 (centres undefined)	0	.	.	0	-2	-4	.
O=C(c1ccc(CS(=O)c2ccccc2Cl)o1)N1CCN(c2ccccn2)CC1 (centres undefined)	.	.	.	.	.	56*	45*
Cc1ccc(C(=O)N/N=C/c2cc(Br)ccc2O)cn1	.	.	.	.	.	84*	13
O=C(CSc1n[nH]c(-c2ccccn2)n1)Nc1ccc(Cl)cc1	.	.	.	.	.	44*	29*
Cc1cccc2cc3c(nc12)SC(=NCC1CCCO1)N(Cc1ccco1)C3 (centres undefined)	9	32*	2	3	9	88*	4
COc1cccc(NC(=O)c2ccc(NC(=O)C3CC(=O)OC34CCCCC4)cc2)c1 (centres undefined)	7	4	7	0	2	-7	.
COC(=O)c1ccc(C)c(NS(=O)(=O)c2ccc(OC)cc2)c1	75*	24*	94*	.	80*	87*	59*
O=C(CCN1N=C(c2ccccc2)CCC1=O)NCC1COc2ccccc2O1 (centres undefined)	.	.	.	.	.	-10	.
SMILES	BaF3 tox	MT stabilizer	APP transl inh	bCat nuc transl	Ba/F3 V617F tox	IEC-6 tox	IEC-6 cytotox cf
O=C(O)c1ccc(N/N=C/c2cc3ccccc3nc2Cl)cc1	1	.	.	0	12	22*	31*
CCCCC(=O)NC(c1ccccc1OC)c1ccc2cccnc2c1O (centres undefined)	38*	.	.	0	47*	24*	57*
O=C(Cc1ncc(C(F)(F)F)cc1Cl)NCCc1ccccn1	4	3	6	0	2	0	.
COc1cccc(C(=O)Nc2sc3c(c2C#N)CCN(C(C)=O)C3)c1	81*	28*	92*	53*	76*	77*	26*
COc1ccc(NC(=O)c2nc(S(=O)(=O)Cc3cccc(C)c3)ncc2Cl)c(OC)c1	.	.	.	.	.	66*	20
C/C(=N\NC(=O)Cc1ccc(Cl)cc1)c1ccccc1O	.	.	.	.	.	28*	29*
COc1ccc(OC)c(NC(=O)COC(=O)CSc2ccc(Cl)cc2)c1	6	4	15	0	-1	0	.
CCN(CC)CCN(C(=O)c1ccc2c(c1)CCCC2)c1nc2c(C)cccc2s1	.	.	.	.	.	5	.
CC[n+]1c(/C=C2\Sc3ccccc3N2C)ccc2cccc(C)c21	104*	67	52*	5	102*	71*	64*
O=C(COC(=O)c1ccccc1Nc1ccc(SC(F)F)cc1)NC1CC1	9	2	-20	1	-2	9	.
CC(=NCCc1c(C)[nH]c2ccc(OCc3ccccc3)cc12)C1=C(O)CC(c2ccccc2)CC1=O (centres undefined)	3	2	-22	-1	-3	-4	.
Cc1cc(-c2ccc(C(C)C)c(S(=O)(=O)N3CCN(c4ccccc4)CC3)c2)on1	.	.	.	.	.	78*	53*
Oc1ccc2ccccc2c1/C=N/Nc1ccccc1	1	4	-16	0	-4	0	.
COc1ccccc1-c1nc(-c2ccccn2)no1	23	3	-98	.	20	18	.
O=C(N/N=C/c1ccc(O)cc1)Nc1cccc2nsnc12	26	11*	12	4	2	81*	91*
COc1ccc(-c2noc(CCCC(=O)NCC3CCCO3)n2)cc1 (centres undefined)	.	.	.	.	.	0	.
c1ccc2c(NCCc3c[nH]c4ccccc34)c3ccccc3nc2c1	.	.	.	.	.	22*	16
O=C1CCCN1c1ccc(S(=O)(=O)Nc2ccc3c(c2)OCCO3)cc1	73*	5	39	.	82*	79*	50*
Cc1ccc(Nc2nc(=O)c3cccnc3s2)cc1	7	3	-68	-3	0	37*	39*
COc1cccc(C(C(=O)NCc2ccccc2)N(C(=O)c2csnn2)C2CC2)c1 (centres undefined)	.	.	.	.	.	-4	.
COC(=O)[C@H](Cc1c[nH]c2ccccc12)NC(=O)NCc1ccc(OC)cc1	.	.	.	.	.	-4	.
COc1ccccc1CN1C[C@@H]2C[C@@H](c3[nH]c4c(C)cccc4c3C)N3CCC[C@@]23C1=O	5	3	-1	-4	-3	6	.
CC(C)(C)C(=O)N1CCN(c2ccc(NC(=O)c3ccc([N+](=O)[O-])o3)cc2)CC1	.	.	.	.	.	101*	58*
O=[N+]([O-])c1ccc(Nc2nc(N/N=C\c3ccc4c(c3)OCO4)nc(N3CCCCC3)n2)cc1	1	1	-5	.	-4	-4	.
CCOc1ccc(N(C(C)C(=O)N2CCOCC2)S(C)(=O)=O)cc1 (centres undefined)	.	.	.	.	.	3	.
